Experimental data as given in ChEMBL document CHEMBL3112463, “Synthesis and biological activity of polyalthenol and pentacyclindole analogues” (2014).
In brackets after ≈: the same amount, converted by molar mass.

Assays:
Format in all cases: functional
WiDr = experiment: Antiproliferative activity against human WiDr cells assessed as growth inhibition after 48 hrs by SRB assay
Outline: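 WiDr cells seeded at 20,000 cells/well after trypsinization into antibiotic-containing medium (trypan blue viability >97%). Culture at 37 °C, 5% CO₂ with foetal calf serum and 2 mM L-glutamine. Exposure to triplicate compound dilutions from DMSO stocks (0.25% v/v DMSO control) started day 1, lasting 48 h. Fixed with ice-cold 50% TCA, 60 min at 4 °C, then SRB, OD 492 nm background-subtracted.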

T47D = experiment: Antiproliferative activity against human T47D cells assessed as growth inhibition after 48 hrs by SRB assay
Outline: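 T-47D cells grown at 37 °C, 5% CO₂ in serum- and 2 mM L-glutamine-containing medium. Trypsinized, viability >97% by trypan blue, seeded at 15,000 cells/well. Compounds added day 1 in triplicate dilutions (DMSO vehicle 0.25% v/v as control) for 48 h. Cold 50% TCA fixation 60 min at 4 °C, SRB read at 492 nm with blank correction.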

HeLa = experiment: Antiproliferative activity against human HeLa cells assessed as growth inhibition after 48 hrs by SRB assay
Outline: (§1)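 Cells maintained at 37 °C, 5% CO₂ in medium with foetal calf serum and 2 mM L-glutamine. Trypsinized into antibiotic medium, >97% viable by trypan blue, plated at 10,000 cells/well. Triplicate dilutions from DMSO stocks (0.25% v/v DMSO control) added on day 1 for 48 h. TCA fixation (50%, 4 °C, 60 min), SRB stain, OD 492 nm corrected for medium-only blank.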

SW1573 = experiment: Antiproliferative activity against human SW1573 cells assessed as growth inhibition after 48 hrs by SRB assay; conditions: SW1573, 48 h; outline: as §1
[1] = Antiproliferative activity against human HBL100 cells assessed as growth inhibition after 48 hrs by SRB assay; conditions: HBL-100, 48 h; outline: as §1
A549 = experiment: Antiproliferative activity against human A549 cells assessed as growth inhibition after 48 hrs by SRB assay; conditions: A549, 48 h
Outline: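 Cells kept in medium with foetal calf serum and 2 mM L-glutamine at 37 °C, 5% CO₂. Trypsinized, resuspended in penicillin/streptomycin medium, >97% trypan blue viability, seeded at 10,000 cells/well. Compounds from DMSO stocks (0.25% v/v DMSO control), triplicate dilutions, added day 1 for 48 h. Fixed with cold 50% TCA for 60 min at 4 °C, then SRB staining, OD 492 nm, background corrected.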

Staphylococcus aureus = experiment: Antimicrobial activity against Staphylococcus aureus ATCC 29213 after 24 hrs by broth microdilution method; conditions: ATCC 29213, 24 h
Outline: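 Bacteria grown on nutrient agar at 35–37 °C for 24 h, then suspended in normal saline to approx. […] by matching to 0.5 McFarland standard. Broth microdilution in Mueller Hinton broth with growth and sterility controls, compounds first dissolved in DMSO.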

SMILES	GI50 (WiDr)	GI50 (T47D)	GI50 (HeLa)	GI50 (SW1573)	GI50 [1]	GI50 (A549)	MIC (Staphylococcus aureus)
COC(=O)[C@@]1(C)CCC=C2[C@@H]1CC[C@@H](C)[C@]2(C)Cc1c[nH]c2ccc(F)cc12	8 µM	3.9 µM	3.7 µM	7.3 µM	4.8 µM	6.2 µM	–
COC(=O)[C@@]1(C)CCC=C2[C@@H]1CC[C@@H](C)[C@]2(C)Cc1c[nH]c2ccc(OC)cc12	5.7 µM	3.7 µM	1.2 µM	1.3 µM	2.1 µM	2.2 µM	–
COC(=O)[C@@]1(C)CCC=C2[C@@H]1CC[C@@H](C)[C@]2(C)Cc1c(C)[nH]c2ccc(Br)cc12	15 µM	16 µM	11 µM	14 µM	15 µM	15 µM	–
COC(=O)[C@@]1(C)CCC=C2[C@@H]1CC[C@@H](C)[C@]2(C)Cc1c(C=O)[nH]c2ccccc12	20 µM	17 µM	4.4 µM	7.9 µM	7.5 µM	45 µM	50 µM (≈ 19.7 µg/mL)
COC(=O)[C@@]1(C)CC[C@@H]2C3=C1CC[C@@H](C)[C@]3(C)Cc1c2[nH]c2ccccc12	4 µM	3.4 µM	3.2 µM	8.3 µM	3.5 µM	4.6 µM	–
COC(=O)[C@@]1(C)CC[C@@H]2C3=C1CC[C@@H](C)[C@]3(C)Cc1c2[nH]c2ccc(OC)cc12	1.2 µM	6.5 µM	3.9 µM	5.9 µM	5 µM	7.7 µM	–
COC(=O)[C@@]1(C)CCC=C2[C@@H]1CC[C@@H](C)[C@]2(C)Cc1c[nH]c2ccccc12	8.7 µM	4.2 µM	3.6 µM	7.3 µM	4.5 µM	5 µM	–
